Where a name gives a salt, the structure may show the parent alone.
Legend:
[1] = Cytotoxicity against human leukemia cells after 48 hrs; format: functional; details: Leukemia cell
Method in brief: (§1)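 NCI 60-cell panel (subpanels include leukemia and prostate). […] Percent growth relative to untreated control; some repeats averaged over two experiments.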

[2] = test system: NSCLC; assay: Cytotoxicity against human NSCLC cells after 48 hrs; format: functional
Method in brief: (§2)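 NCI 60-cell panel subpanel lines; compounds first screened at a single 10−5 M, then those passing threshold tested in five-concentration assay over 10−9 to 10−4 M (some to 10−3 M), 48 h exposure. Growth relative to untreated control measured as cell protein; GI50, TGI and LC50 derived; some values are means of two experiments.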

[3] = Cytotoxicity against human COLON cells after 48 hrs; format: functional; method in brief: as §2
[4] = Cytotoxicity against human CNS cancer cells after 48 hrs; format: functional; details: Cancer cell lines; method in brief: as §2
[5] = Cytotoxicity against human melanoma cells after 48 hrs; format: functional; details: Melanoma cell; for CC50: read-out: LC50 (the source's name); method in brief: as §2
[6] = Cytotoxicity against human ovarian cancer cells after 48 hrs; format: functional; details: Cancer cell lines; method in brief: as §2
[7] = Cytotoxicity against human renal cancer cells after 48 hrs; format: functional; details: Cancer cell lines; for CC50: read-out: LC50 (the source's name); method in brief: as §2
[8] = Cytotoxicity against human breast cancer cells after 48 hrs; format: functional; details: Cancer cell lines; method in brief: as §2
[9] = Cytotoxicity against human prostate cancer cells after 48 hrs; format: functional; details: Cancer cell lines; method in brief: as §1
[10] = Inhibition of bovine brain tubulin assembly after 20 mins; parameters: species or system Bos taurus
[11] = organism: Bos taurus; assay: Displacement of [3H]colchicine from bovine brain tubulin at 5 uM after 10 mins

Row | Compound | GI50 [1] [µM] | GI50 [2] [µM] | GI50 [3] [µM] | GI50 [4] [µM] | TGI [4] [µM] | GI50 [5] [µM] | GI50 [6] [µM] | GI50 [7] [µM] | GI50 [8] [µM] | TGI [8] [µM] | TGI [3] [µM] | GI50 [9] [µM] | TGI [1] [µM] | TGI [2] [µM] | TGI [5] [µM] | TGI [6] [µM] | TGI [7] [µM] | TGI [9] [µM] | also measured
1 | Cc1nn2c(/C=C3/C(=O)Nc4ccc(F)cc43)c(C)nc2s1 | 2.34 | 19.5 | 4.17 | 20.9 | 87.1 | 26.9 | 33.9 | 26.9 | 6.31 | 57.5 |  |  |  |  |  |  |  |  | 
2 | CC[C@]1(O)C[C@H]2CN(CCc3c([nH]c4ccccc34)[C@@](C(=O)OC)(c3cc4c(cc3OC)N(C=O)[C@H]3[C@@](O)(C(=O)OC)[C@H](OC(C)=O)[C@]5(CC)C=CCN6CC[C@]43[C@@H]65)C2)C1 [VINCRISTINE SULFATE] | 0.1 | 0.25 | 0.1 | 0.13 |  | 0.16 | 0.32 | 0.32 | 0.32 |  | 3.98 | 0.13 |  |  |  |  |  |  | 
3 | COc1nc2sccn2c1/C=C1/C(=O)Nc2cccc(Cl)c21 | 2.19 | 7.08 | 3.72 | 6.31 | 32.4 | 4.9 | 4.68 | 7.08 | 3.24 | 50.1 | 91.2 | 13.2 | 64.6 | 70.8 | 60.3 | 43.6 | 49 |  | LC50 [4]: 87.1 µM; LC50 (concentration killing 50% of starting cells) [6]: 97.7 µM; CC50 [7]: 89.1 µM; LC50 [8]: 93.3 µM
4 | COc1nc2sccn2c1/C=C1/C(=O)Nc2cc(Cl)ccc21 | 0.14 | 1.29 | 0.33 | 0.35 | 16.2 | 0.21 | 0.65 | 0.62 | 0.54 | 58.9 | 22.4 | 0.39 | 5.37 | 79.4 | 34.7 | 21.4 | 49 | 69.2 | LC50 (concentration giving 50% net cell kill) [3]: 79.4 µM; LC50 [4]: 75.9 µM; CC50 [5]: 93.3 µM; LC50 (concentration killing 50% of starting cells) [6]: 89.1 µM; CC50 [7]: 85.1 µM; IC50 [10]: 13 µM; inhibition [11]: 53%
5 | O=C1Nc2ccccc2/C1=C\c1c(-c2ccccn2)nc2sccn12 | 0.35 | 1.58 | 0.49 | 0.81 | 20.9 | 2.45 | 2.88 | 2.34 | 0.59 | 36.3 | 52.5 | 1.02 | 14.8 | 70.8 | 91.2 | 37.1 | 95.5 |  | LC50 [4]: 89.1 µM; LC50 (concentration killing 50% of starting cells) [6]: 91.2 µM
6 | COc1ccc2c(c1)C(=Cc1c(OC)nc3sccn13)C(=O)N2C (mixture of isomers) | 0.16 | 1.02 | 0.35 | 0.38 | 18.6 | 0.79 | 0.63 | 0.71 | 0.49 | 49 | 24 | 0.55 |  | 58.9 | 72.4 | 31.6 | 53.7 |  | LC50 (concentration killing 50% of cells) [1]: 79.4 µM; LC50 (concentration giving 50% net cell kill) [3]: 87.1 µM; CC50 [5]: 91.2 µM; IC50 [10]: 3.8 µM; inhibition [11]: 45%
7 | COc1nc2sccn2c1/C=C1/C(=O)Nc2ccccc21 | 0.5 | 0.43 | 0.29 | 0.25 | 7.94 | 0.47 | 0.44 | 0.54 | 0.28 | 13.2 | 13.8 | 0.55 | 21.4 | 51.3 | 40.7 | 20.4 | 38.9 | 29.5 | LC50 (concentration killing 50% of cells) [1]: 60.3 µM; LC50 [2]: 93.3 µM; LC50 (concentration giving 50% net cell kill) [3]: 89.1 µM; LC50 [4]: 50.1 µM; CC50 [5]: 95.5 µM; LC50 [8]: 91.2 µM; IC50 [10]: 3.7 µM; inhibition [11]: 48%
8 | COc1ccc2c(c1)/C(=C\c1c(-c3ccc(Cl)cc3)nc3sc(C)nn13)C(=O)N2 |  |  |  | 69.2 |  |  |  | 81.3 | 95.5 |  |  |  |  |  |  |  |  |  | 
9 | COc1nc2sccn2c1C=C1C(=O)Nc2ccc(F)cc21 (mixture of isomers) | 3.39 | 6.03 | 3.16 | 6.46 | 42.7 | 6.03 | 5.62 | 6.76 | 2.88 | 51.3 | 61.7 | 12 |  | 66.1 | 47.9 | 44.7 | 47.9 | 93.3 | 
10 | COc1cc(-c2nc3sc(C)cn3c2/C=C2/C(=O)Nc3ccccc32)c(Br)c(OC)c1OC | 36.3 | 32.4 | 26.3 | 23.4 | 55 | 29.5 | 39.8 | 30.9 | 19.1 | 63.1 | 75.9 | 30.2 |  | 89.1 | 85.1 | 85.1 | 75.9 | 85.1 | 
11 | Cc1cn2c(/C=C3/C(=O)Nc4cc(Cl)ccc43)c(C)nc2s1 | 1.07 | 2.29 | 0.98 | 2.4 | 25.7 | 1.58 | 7.41 | 4.79 | 1.2 | 15.8 | 66.1 | 2.29 | 37.1 |  | 57.5 |  | 70.8 |  | 
12 | Cc1ccc(-c2nc3sc(C)cn3c2/C=C2/C(=O)N(C)c3ccccc32)cc1 | 7.08 | 24 | 20.4 | 19.1 | 75.9 | 17.4 | 32.4 | 15.1 | 13.5 | 75.9 |  | 6.46 | 63.1 | 89.1 | 87.1 | 89.1 | 85.1 |  | 
13 | COc1ccc2c(c1)/C(=C\c1c(-c3ccc(C)cc3)nc3sc(C)cn13)C(=O)N2C | 4.37 | 14.8 | 6.03 | 39.8 |  | 52.5 | 56.2 | 4.79 | 12.9 | 72.4 | 33.1 | 5.37 | 56.2 | 85.1 |  |  | 70.8 |  | 
14 | Cc1ccc(-c2nc3sc(C)cn3c2/C=C2/C(=O)Nc3cc(C)c(O)cc32)cc1 | 52.5 | 18.6 | 60.3 | 11.8 | 91.2 | 33.9 | 10.5 | 18.2 | 12.6 | 63.1 |  | 21.4 |  | 72.4 |  | 63.1 |  |  | 
15 | Cc1nn2c(/C=C3/C(=O)Nc4ccc(F)cc43)c(-c3ccc(Cl)cc3)nc2s1 | 25.1 | 60.3 | 38 | 20.4 | 79.4 | 66.1 | 21.9 | 26.3 | 36.3 | 95.5 |  |  |  |  |  |  | 72.4 |  | 
16 | COc1nc2sccn2c1/C=C1/C(=O)Nc2ccc(Cl)cc21 | 1.32 | 4.27 | 1.41 | 3.31 | 40.7 | 3.72 | 3.47 | 3.31 | 2.45 | 74.1 | 64.6 | 3.98 | 26.3 | 89.1 | 40.7 | 46.8 | 58.9 | 81.3 | 
17 | O=C1Nc2cc(Cl)ccc2C1=Cc1c(-c2ccccn2)nc2sccn12 (mixture of isomers) | 0.06 | 0.33 | 0.11 | 0.17 | 6.03 | 0.12 | 0.27 | 0.25 | 0.21 | 12.6 | 21.9 | 0.15 | 4.57 | 28.8 | 15.1 | 11.5 | 15.8 | 31.6 | LC50 [2]: 49 µM; LC50 (concentration giving 50% net cell kill) [3]: 46.8 µM; LC50 [4]: 38 µM; CC50 [5]: 38.9 µM; LC50 (concentration killing 50% of starting cells) [6]: 36.3 µM; CC50 [7]: 42.7 µM; LC50 [8]: 46.8 µM; IC50 [10]: 9.3 µM; inhibition [11]: 48%
18 | COc1nc2sccn2c1/C=C1/C(=O)N(C)c2ccccc21 | 3.89 | 7.94 | 2.24 | 11 | 77.6 | 8.71 | 6.46 | 15.8 | 2.19 | 60.3 | 60.3 | 21.4 | 43.6 | 95.5 | 77.6 |  | 85.1 |  | 

Source: ChEMBL document CHEMBL2062525, “Substituted 3-(5-imidazo[2,1-b]thiazolylmethylene)-2-indolinones and analogues: synthesis, cytotoxic activity, and study of the mechanism of action” (J Med Chem, 2012)
